Data: ChEMBL document CHEMBL1149770, “Synthesis and antimicrobial studies of novel dichlorofluorophenyl containing aminotriazolothiadiazines” (2008)
≈ marks a conversion by molar mass, not a printed value.

Experiments:
Staphylococcus aureus [1] = assay: Antibacterial activity against Staphylococcus aureus ATCC 25923 after 24 hrs by broth dilution technique; format: functional; details: ATCC 25923, 24 h
How it was run: (§1)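 MIC by broth dilution in nutrient broth with logarithmic serial twofold dilutions of compound. Inoculum approx. 5×10^5 c.f.u actively dividing bacteria. Incubated 24 h at 37 °C, growth monitored visually and spectrophotometrically. MIC taken as the lowest concentration (highest dilution) arresting growth. Ciprofloxacin reference.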

Escherichia coli = assay: Antibacterial activity against Escherichia coli ATCC 25922 after 24 hrs by broth dilution technique; format: functional; details: ATCC 25922, 24 h; how it was run: as §1
Pseudomonas aeruginosa [2] = assay: Antibacterial activity against Pseudomonas aeruginosa ATCC 27853 after 24 hrs by broth dilution technique; format: functional; details: ATCC 27853, 24 h; how it was run: as §1
Pseudomonas aeruginosa [3] = assay: Antibacterial activity against Pseudomonas aeruginosa ATCC 27853 assessed as inhibition zone diameter after 24 hrs […]; format: functional
How it was run: (§2)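 Disc diffusion on nutrient agar. Inoculum 1-2 × 10^7 c.f.u/ml (0.5 McFarland) spread over the plate surface. Sterile 6.25 mm filter-paper discs soaked in a known concentration of compound. Solvent and growth controls included. Plates incubated inverted 24 h at 37 °C, then inhibition zone diameter measured in mm. Ciprofloxacin reference.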

Klebsiella pneumoniae [4] = assay: Antibacterial activity against Klebsiella pneumoniae after 24 hrs by broth dilution technique; format: functional; how it was run: as §1
Klebsiella pneumoniae [5] = assay: Antibacterial activity against Klebsiella pneumoniae assessed as inhibition zone diameter after 24 hrs […]; format: functional; how it was run: as §2
Candida albicans [6] = assay: Antifungal activity against Candida albicans after 48 hrs […]; format: functional
Aspergillus flavus [7] = assay: Antifungal activity against Aspergillus flavus after 48 hrs […]; format: functional
Aspergillus fumigatus [8] = assay: Antifungal activity against Aspergillus fumigatus after 48 hrs […]; format: functional
Aspergillus fumigatus [9] = assay: Antifungal activity against Aspergillus fumigatus assessed as inhibition zone diameter […] by agar dilution method; format: functional
How it was run: (§3)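 Compounds in DMSO placed in punched wells on Sabouraud agar (peptone, glucose, agar, pH 5.7) lawned with saline spore suspension. Plates pre-dried 1 h at 37 °C. Controls in triplicate, incubation at 37 °C for 3-4 days, then inhibition zone diameter read in mm. Amphotericin B reference.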

[10] = tested on: Trichophyton mentagrophytes; assay: Antifungal activity against Trichophyton mentagrophytes after 48 hrs […]; format: functional
[11] = tested on: Trichophyton mentagrophytes; assay: Antifungal activity against Trichophyton mentagrophytes assessed as inhibition zone diameter […] by agar dilution method; format: functional; how it was run: as §3
Talaromyces marneffei [12] = assay: Antifungal activity against Penicillium marneffei after 48 hrs […]; format: functional
Talaromyces marneffei [13] = assay: Antifungal activity against Penicillium marneffei assessed as inhibition zone diameter […] by agar dilution method; format: functional; how it was run: as §3
Candida albicans [14] = assay: Antifungal activity against Candida albicans assessed as inhibition zone diameter […] by agar dilution method; format: functional; how it was run: as §3
Aspergillus flavus [15] = assay: Antifungal activity against Aspergillus flavus assessed as inhibition zone diameter […] by agar dilution method; format: functional; how it was run: as §3
Staphylococcus aureus [16] = assay: Antibacterial activity against Staphylococcus aureus ATCC 25923 assessed as inhibition zone diameter after 24 hrs […]; format: functional; how it was run: as §2
Streptococcus pyogenes [17] = assay: Antibacterial activity against Streptococcus pyogenes after 24 hrs by broth dilution technique; format: functional; how it was run: as §1
Streptococcus pyogenes [18] = assay: Antibacterial activity against Streptococcus pyogenes assessed as inhibition zone diameter after 24 hrs by disc diffusion method

MIC (Staphylococcus aureus [1]) [µg/mL] | MIC (Escherichia coli) [µg/mL] | MIC (Pseudomonas aeruginosa [2]) [µg/mL] | MIC (Klebsiella pneumoniae [4]) [µg/mL] | MIC (Candida albicans [6]) [µg/mL] | MIC (Aspergillus flavus [7]) [µg/mL] | MIC (Aspergillus fumigatus [8]) [µg/mL] | MIC [10] [µg/mL] | MIC (Talaromyces marneffei [12]) [µg/mL] | MIC (Streptococcus pyogenes [17]) [µg/mL] | SMILES | inhibition zone (IZ) (Pseudomonas aeruginosa [3]) [mm] | inhibition zone (IZ) (Klebsiella pneumoniae [5]) [mm] | inhibition zone (IZ) (Aspergillus fumigatus [9]) [mm] | inhibition zone (IZ) [11] [mm] | inhibition zone (IZ) (Talaromyces marneffei [13]) [mm] | inhibition zone (IZ) (Candida albicans [14]) [mm] | inhibition zone (IZ) (Aspergillus flavus [15]) [mm] | inhibition zone (IZ) (Staphylococcus aureus [16]) [mm] | inhibition zone (IZ) (Streptococcus pyogenes [18]) [mm]
> 100 | 12.5 (≈ 27 µM) | 12.5 (≈ 27 µM) | 12.5 (≈ 27 µM) | > 100 | > 100 | 12.5 (≈ 27 µM) | 25 (≈ 54 µM) | 12.5 (≈ 27 µM) |  | Fc1cc(-c2nnc3n2N=C(Nc2cccc(Cl)c2Cl)CS3)c(Cl)cc1Cl | 17 | 14 | 11 | 8 | 12 |  |  |  | 
> 100 | > 100 | > 100 | > 100 | 12.5 (≈ 27.5 µM) | 6.25 (≈ 13.8 µM) | 12.5 (≈ 27.5 µM) | 6.25 (≈ 13.8 µM) | 12.5 (≈ 27.5 µM) |  | Cc1cc(C)c(NC(=O)CSc2nnc(-c3cc(F)c(Cl)cc3Cl)n2N)c(C)c1 |  |  | 15 | 17 | 13 | 11 | 23 |  | 
6.25 (≈ 14.1 µM) | 6.25 (≈ 14.1 µM) | 6.25 (≈ 14.1 µM) | 6.25 (≈ 14.1 µM) | > 100 | > 100 | > 100 | > 100 | > 100 | 6.25 (≈ 14.1 µM) | COc1ccc(NC(=O)CSc2nnc(-c3cc(F)c(Cl)cc3Cl)n2N)cc1 | 32 | 21 |  |  |  |  |  | 24 | 23
12.5 (≈ 30.3 µM) | 6.25 (≈ 15.2 µM) | 12.5 (≈ 30.3 µM) | 12.5 (≈ 30.3 µM) | 12.5 (≈ 30.3 µM) | > 100 | 25 (≈ 60.6 µM) | 6.25 (≈ 15.2 µM) | 6.25 (≈ 15.2 µM) | 6.25 (≈ 15.2 µM) | Fc1ccc(NC2=Nn3c(nnc3-c3cc(F)c(Cl)cc3Cl)SC2)cc1 | 24 | 16 | 6 | 18 | 19 | 14 |  | 15 | 22
6.25 (≈ 14.7 µM) | > 100 | 25 (≈ 58.9 µM) | 12.5 (≈ 29.5 µM) | 6.25 (≈ 14.7 µM) | 6.25 (≈ 14.7 µM) | 12.5 (≈ 29.5 µM) | 12.5 (≈ 29.5 µM) | > 100 | 12.5 (≈ 29.5 µM) | COc1ccc(NC2=Nn3c(nnc3-c3cc(F)c(Cl)cc3Cl)SC2)cc1 | 15 | 12 | 12 | 13 |  | 19 | 18 | 22 | 16
> 100 | > 100 | > 100 | > 100 | > 100 | > 100 | > 100 | > 100 | > 100 |  | Nn1c(SCC(=O)Nc2cccc(Cl)c2Cl)nnc1-c1cc(F)c(Cl)cc1Cl |  |  |  |  |  |  |  |  | 
> 100 | 25 (≈ 54 µM) | > 100 | > 100 | 6.25 (≈ 13.5 µM) | > 100 | 25 (≈ 54 µM) | 12.5 (≈ 27 µM) | 25 (≈ 54 µM) | 12.5 (≈ 27 µM) | Fc1cc(-c2nnc3n2N=C(Nc2c(Cl)cccc2Cl)CS3)c(Cl)cc1Cl |  |  | 10 | 12 | 10 | 18 |  |  | 15
6.25 (≈ 14.3 µM) | > 100 | 25 (≈ 57 µM) | 12.5 (≈ 28.5 µM) | 12.5 (≈ 28.5 µM) | 25 (≈ 57 µM) | 12.5 (≈ 28.5 µM) | > 100 | 12.5 (≈ 28.5 µM) |  | CCOc1ccc(NC2=Nn3c(nnc3-c3cc(F)c(Cl)cc3Cl)SC2)cc1 | 15 | 12 | 15 |  | 17 | 12 | 10 | 20 | 
> 100 | 12.5 (≈ 27 µM) | > 100 | 12.5 (≈ 27 µM) | 12.5 (≈ 27 µM) | 25 (≈ 54 µM) | 6.25 (≈ 13.5 µM) | 12.5 (≈ 27 µM) | 12.5 (≈ 27 µM) |  | Fc1cc(-c2nnc3n2N=C(Nc2ccc(Cl)cc2Cl)CS3)c(Cl)cc1Cl |  | 17 | 19 | 11 | 12 | 15 | 8 |  | 
> 100 | > 100 | > 100 | > 100 | > 100 | > 100 | > 100 | > 100 | > 100 |  | Nn1c(SCC(=O)Nc2ccc(Cl)cc2Cl)nnc1-c1cc(F)c(Cl)cc1Cl |  |  |  |  |  |  |  |  | 
> 100 | > 100 | > 100 | > 100 | > 100 | > 100 | > 100 | > 100 | > 100 |  | CCOc1ccc(NC(=O)CSc2nnc(-c3cc(F)c(Cl)cc3Cl)n2N)cc1 |  |  |  |  |  |  |  |  | 
> 100 | 6.25 (≈ 14 µM) | 12.5 (≈ 28 µM) | 12.5 (≈ 28 µM) | > 100 | > 100 | > 100 | 25 (≈ 56 µM) | 12.5 (≈ 28 µM) | 6.25 (≈ 14 µM) | Fc1ccc(NC2=Nn3c(nnc3-c3cc(F)c(Cl)cc3Cl)SC2)cc1Cl | 20 | 11 |  | 10 | 16 |  |  |  | 18
> 100 | > 100 | > 100 | > 100 | > 100 | > 100 | > 100 | > 100 | > 100 |  | Cc1cccc(C)c1NC(=O)CSc1nnc(-c2cc(F)c(Cl)cc2Cl)n1N |  |  |  |  |  |  |  |  | 
6.25 (≈ 14.3 µM) | 12.5 (≈ 28.6 µM) | 25 (≈ 57.3 µM) | 25 (≈ 57.3 µM) | 12.5 (≈ 28.6 µM) | > 100 | > 100 | 12.5 (≈ 28.6 µM) | 12.5 (≈ 28.6 µM) | 12.5 (≈ 28.6 µM) | Cc1cc(C)c(NC2=Nn3c(nnc3-c3cc(F)c(Cl)cc3Cl)SC2)c(C)c1 | 16 | 8 |  | 14 | 11 | 13 |  | 23 | 15
6.25 (≈ 14.8 µM) | 12.5 (≈ 29.6 µM) | 25 (≈ 59.2 µM) | 6.25 (≈ 14.8 µM) | 25 (≈ 59.2 µM) | > 100 | 12.5 (≈ 29.6 µM) | > 100 | 6.25 (≈ 14.8 µM) | 25 (≈ 59.2 µM) | Cc1cccc(NC2=Nn3c(nnc3-c3cc(F)c(Cl)cc3Cl)SC2)c1C | 12 | 19 | 16 |  | 18 | 10 |  | 25 | 10
> 100 | 12.5 (≈ 29.6 µM) | 12.5 (≈ 29.6 µM) | 12.5 (≈ 29.6 µM) | 25 (≈ 59.2 µM) | 12.5 (≈ 29.6 µM) | 25 (≈ 59.2 µM) | 12.5 (≈ 29.6 µM) | > 100 | 12.5 (≈ 29.6 µM) | Cc1ccc(NC2=Nn3c(nnc3-c3cc(F)c(Cl)cc3Cl)SC2)c(C)c1 | 18 | 14 | 9 | 12 |  | 8 | 15 |  | 11

SMILES | MIC (Staphylococcus aureus [1]) [µg/mL] | MIC (Escherichia coli) [µg/mL] | MIC (Pseudomonas aeruginosa [2]) [µg/mL] | MIC (Klebsiella pneumoniae [4]) [µg/mL] | MIC (Candida albicans [6]) [µg/mL] | MIC (Aspergillus flavus [7]) [µg/mL] | MIC (Aspergillus fumigatus [8]) [µg/mL] | MIC [10] [µg/mL] | MIC (Talaromyces marneffei [12]) [µg/mL] | MIC (Streptococcus pyogenes [17]) [µg/mL] | inhibition zone (IZ) (Pseudomonas aeruginosa [3]) [mm] | inhibition zone (IZ) (Klebsiella pneumoniae [5]) [mm] | inhibition zone (IZ) (Aspergillus fumigatus [9]) [mm] | inhibition zone (IZ) [11] [mm] | inhibition zone (IZ) (Talaromyces marneffei [13]) [mm] | inhibition zone (IZ) (Candida albicans [14]) [mm] | inhibition zone (IZ) (Aspergillus flavus [15]) [mm] | inhibition zone (IZ) (Staphylococcus aureus [16]) [mm] | inhibition zone (IZ) (Streptococcus pyogenes [18]) [mm]
O=C(O)c1cn(C2CC2)c2cc(N3CCNCC3)c(F)cc2c1=O [CIPROFLOXACIN] |  |  |  | 6.25 (≈ 18.9 µM) |  |  |  |  |  | 6.25 (≈ 18.9 µM) | 33 | 22 |  |  |  |  |  | 25 | 25
C[C@@H]1[C@H](O)[C@@H](C)/C=C/C=C/C=C/C=C/C=C/C=C/C=C/[C@H](O[C@@H]2O[C@H](C)[C@@H](O)[C@H](N)[C@@H]2O)C[C@@H]2O[C@](O)(C[C@@H](O)C[C@@H](O)[C@H](O)CC[C@@H](O)C[C@@H](O)CC(=O)O[C@H]1C)C[C@H](O)[C@H]2C(=O)O [AMPHOTERICIN B] |  |  |  |  | 6.25 (≈ 6.76 µM) | 6.25 (≈ 6.76 µM) | 6.25 (≈ 6.76 µM) | 6.25 (≈ 6.76 µM) | 6.25 (≈ 6.76 µM) |  |  |  | 22 | 19 | 23 | 20 | 25 |  | 
